Entries after “also recorded” stand apart in the source; their conditions may differ. Like-named read-outs stand apart in the source and are kept apart here.

For series [1], the system named is H146 small-cell lung cancer cell line. Nature of the series: Cell growth inhibition assay. Type of series: cell-based, Human.
For series [2], the target named is T1, Bcl-2 (Homo sapiens, UniProt P10415). To be noted: read-out: Ki, binding to Bcl-2; cited from earlier work.
The target in series [3] is T2, Bcl-xL (Homo sapiens, UniProt Q07817). To be noted: read-out: Ki, binding to Bcl-xL; cited from earlier work.
T2 sequence (Q07817 whole entry): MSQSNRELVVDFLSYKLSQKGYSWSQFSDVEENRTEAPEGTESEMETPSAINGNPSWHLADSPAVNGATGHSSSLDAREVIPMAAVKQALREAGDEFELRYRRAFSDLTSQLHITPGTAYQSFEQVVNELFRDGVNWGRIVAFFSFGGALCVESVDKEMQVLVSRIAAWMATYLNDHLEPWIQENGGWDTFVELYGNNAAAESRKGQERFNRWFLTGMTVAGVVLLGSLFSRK
Series [4] deals with H146 small-cell lung cancer xenograft. The following applies: 25 mg/kg, i.v., 5 days per week for 2 weeks; cited from earlier work.
The conditions of series [5]: cited from earlier work.
The test system of series [6] is animal model of human cancer. The following applies: cited from earlier work.
In series [7] the target is T1, Bcl-2. Nature of the series: FP based competitive binding assay, Bcl-2. The following applies: for Times less potent than compound 4 in binding to Bcl-2: versus 4.
Series [8] has as its target T2, Bcl-xL. Nature of the series: FP based competitive binding assay, Bcl-xL. The following applies: versus 8. The essentials: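 Competitive fluorescence-polarization assay for Bcl-xL: pre-incubated Bcl-xL (10 nM) and fluorescent probe (2 nM) with serial dilutions of test compound, room temperature, 2 h, gentle shaking. Millipolarization plotted against total compound concentration. IC50 obtained by nonlinear regression; Ki calculated from IC50.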

The target in another series is Mcl-1 (Homo sapiens, UniProt Q07820). Nature of the series: FP based competitive binding assay, Mcl-1. The following applies: at concentrations as high as 2 μM.
Mcl-1, sequence (Q07820 whole entry): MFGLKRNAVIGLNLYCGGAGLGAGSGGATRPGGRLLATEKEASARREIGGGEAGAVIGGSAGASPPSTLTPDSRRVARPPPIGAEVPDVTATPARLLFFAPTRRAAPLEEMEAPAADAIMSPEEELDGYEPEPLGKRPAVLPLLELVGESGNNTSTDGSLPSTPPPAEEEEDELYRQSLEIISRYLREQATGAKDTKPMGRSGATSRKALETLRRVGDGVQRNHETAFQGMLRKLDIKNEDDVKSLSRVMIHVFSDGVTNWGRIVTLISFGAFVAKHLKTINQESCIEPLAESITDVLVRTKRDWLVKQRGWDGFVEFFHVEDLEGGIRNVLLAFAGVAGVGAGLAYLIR
A further series relates to H146 xenograft tumors. Nature of the series: Western blot of H146 xenograft tumor tissue for cleavage of PARP and caspase-3. The class given is in vivo, SCID mice. The following applies: single dose 15 mg/kg i.v., 3 and 6 h time points. The essentials: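 SCID mice carried subcutaneous H146 xenografts (5 × 10^6 cells with Matrigel) of approximately 100 mm3. They received a single 15 mg/kg i.v. dose of test compound or vehicle. Tumors were harvested at 3, 6 or 24 h, and western blot measured total and cleaved PARP and caspase-3.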
On the technique in general: A western blot detects proteins with antibodies after separation by electrophoresis.

Series [9] concerns H146 small-cell lung cancer xenograft. The experiment in a line: Antitumor efficacy in the H146 xenograft tumor model. Type of series: in vivo, SCID mice. The following applies: for Antitumor activity / Tumor regression: daily, 5 days a week for 2 weeks. The essentials: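 Subcutaneous dorsal xenografts in SCID mice: 5 × 10^6 H146 cells with Matrigel, one tumor per mouse. At 100–150 mm3 (mean 126 mm3), animals randomized into groups of 8. Vehicle or test compound given i.v. at 15 mg/kg, daily, 5 days/week for 2 weeks. Tumor size and body weight measured 3×/week during and 2×/week after dosing. Data are mean tumor volume ± SEM; two-way ANOVA and unpaired two-tailed t test, P < 0.05.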

Series [10] relates to small-cell lung cancer cell lines. The class given is cell-based, Human. To be noted: for IC50: Homo sapiens. The essentials: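 H146, H1963, H187 and H1417 small-cell lung cancer lines were maintained in RPMI-1640 with 10% FBS. Cells were exposed to various concentrations of test compound for 4 days. WST-8 was added for a further 1–2 h and absorbance read at 450 nm. IC50 was calculated against untreated cells, with at least three independent experiments per line.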

T1 sequence (P10415 whole entry): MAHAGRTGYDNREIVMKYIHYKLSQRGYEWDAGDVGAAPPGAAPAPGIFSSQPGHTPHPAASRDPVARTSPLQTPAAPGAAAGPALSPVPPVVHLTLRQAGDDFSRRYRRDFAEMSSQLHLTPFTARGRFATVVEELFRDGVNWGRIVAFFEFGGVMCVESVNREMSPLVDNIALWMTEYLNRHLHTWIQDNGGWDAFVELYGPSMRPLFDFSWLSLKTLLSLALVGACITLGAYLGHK

A word on the Ki: it is the equilibrium dissociation constant of an inhibitor or competing ligand from its target. Regarding `CCn1c(C)c(C(=O)O)c(-c2cccc(N3CCN(c4ccc(NS(=O)(=O)c5ccc(N[C@H](CCN(C)C)CSc6ccccc6)c([N+](=O)[O-])c5)cc4)CC3)c2)c1-c1ccc(Cl)cc1` [Compound 5], in [1] (versus 4), the “Times more potent than compound 4 in H146 cell growth inhibition” value was 8 times. For the same compound, the Ki on Bcl-2 [2] and on Bcl-xL [3] was under 1 nM each time. In addition, the “Antitumor activity in H146 xenograft model” value in series [4] is given as “failed to achieve long-lasting tumor regression”. Further, the “Chemical stability” value in [5] was “excellent chemical stability”.

`CCn1c(C)c(C(=O)O)c(-c2cccc(N3CCN(c4ccc(NS(=O)(=O)c5ccc(N[C@H](CCN6CCC(O)CC6)CSc6ccccc6)c(S(=O)(=O)C(F)(F)F)c5)cc4)CC3)c2)c1-c1ccc(Cl)cc1` [Compound 6, BM-957]: the Ki on Bcl-2 [2] and at Bcl-xL [3] was under 1 nM each time. In addition, the “Tumor regression” value in series [6] is given as “achieved tumor regression”.

As to `Cc1c(C(N)=O)c(-c2cccc(N3CCN(c4ccc(NS(=O)(=O)c5ccc(N[C@H](CCN(C)C)CSc6ccccc6)c([N+](=O)[O-])c5)cc4)CC3)c2)c(-c2ccc(Cl)cc2)n1C` [Compound 9, (R)-5-(4-Chlorophenyl)-4-(3-(4-(4-(4-(4-(dimethylamino)-1-(phenylthio)butan-2-ylamino)-3-nitrophenylsulfonamido)phenyl)piperazin-1-yl)phenyl)-1,2-dimethyl-1H-pyrrole-3-carboxamide], at Bcl-2 [7] (versus 8), the “Times less potent than compound 8 in binding to Bcl-2” value amounted to 4 times. In addition, the “Times less potent than compound 8 in binding to Bcl-xL” value at Bcl-xL [8] was 2 times. For the same compound, the “Times less potent than compound 8 in H146 cell growth inhibition” value in series [1] (versus 8) turned out to be 6 times.

As to `Cc1c(C(=O)O)c(-c2cccc(N3CCN(c4ccc(NS(=O)(=O)c5ccc(N[C@H](CCN(C)C)CSc6ccccc6)c([N+](=O)[O-])c5)cc4)CC3)c2)c(-c2ccc(Cl)cc2)n1C` [Compound 4], the Ki on Bcl-2 [2] and at Bcl-xL [3] was under 1 nM throughout. Further, in series [5], the “Chemical stability” value was “excellent chemical stability”.

Turning to `Cc1c(C#N)c(-c2cccc(N3CCN(c4ccc(NS(=O)(=O)c5ccc(N[C@H](CCN(C)C)CSc6ccccc6)c([N+](=O)[O-])c5)cc4)CC3)c2)c(-c2ccc(Cl)cc2)n1C` [Compound 15, (R)-N-(4-(4-(3-(2-(4-Chlorophenyl)-4-cyano-1,5-dimethyl-1H-pyrrol-3-yl)phenyl)piperazin-1-yl)phenyl)-4-(4-(dimethylamino)-1-(phenylthio)butan-2-ylamino)-3-nitrobenzenesulfonamide], the “Times less potent than compound 4 in binding to Bcl-2” value at Bcl-2 [7] is reported as over 10 times. Moreover, the “Times less potent than compound 4 in H146 cell growth inhibition” value in series [1] (versus 4) stood at 8 times.

For `CCn1c(C)c(C(=O)NS(C)(=O)=O)c(-c2cccc(N3CCN(c4ccc(NS(=O)(=O)c5ccc(N[C@H](CCN(C)C)CSc6ccccc6)c([N+](=O)[O-])c5)cc4)CC3)c2)c1-c1ccc(Cl)cc1` [Compound 31, (R)-5-(4-Chlorophenyl)-4-(3-(4-(4-(4-(4-(dimethylamino)-1-(phenylthio)butan-2-ylamino)-3-nitrophenylsulfonamido)phenyl)piperazin-1-yl)phenyl)-1-ethyl-2-methyl-N-(methylsulfonyl)-1H-pyrrole-3-carboxamide], the “Binding to Mcl-1” value at Mcl-1 is given as “no appreciable binding”. For the same compound, the “Cleavage of PARP and caspase-3 in H146 tumor tissue” value with H146 xenograft tumors was “robust cleavage of PARP and caspase-3”. Further, in series [9] (15 mg/kg i.v.), the “Antitumor activity” value is on record as “strong antitumor activity” and the “Tumor regression” value is recorded as “partial tumor regression”.

On to `Cc1c(C(F)(F)F)c(-c2cccc(N3CCN(c4ccc(NS(=O)(=O)c5ccc(N[C@H](CCN(C)C)CSc6ccccc6)c([N+](=O)[O-])c5)cc4)CC3)c2)c(-c2ccc(Cl)cc2)n1C` [Compound 14, (R)-N-(4-(4-(3-(2-(4-Chlorophenyl)-1,5-dimethyl-4-(trifluoromethyl)-1H-pyrrol-3-yl)phenyl)piperazin-1-yl)phenyl)-4-(4-(dimethylamino)-1-(phenylthio)butan-2-ylamino)-3-nitrobenzenesulfonamide], for which, at Bcl-2 [7], the “Times less potent than compound 4 in binding to Bcl-2” value is recorded as 100 times. The “Times less potent than compound 4 in H146 cell growth inhibition” value in [1] (versus 4) was over 100 times.

As usually defined, the IC50 is the concentration that gives 50% inhibition. Turning to `Cc1c(C(=O)NS(C)(=O)=O)c(-c2cccc(N3CCN(c4ccc(NS(=O)(=O)c5ccc(N[C@H](CCN(C)C)CSc6ccccc6)c([N+](=O)[O-])c5)cc4)CC3)c2)c(-c2ccc(Cl)cc2)n1C(C)C` [Compound 32, (R)-5-(4-Chlorophenyl)-4-(3-(4-(4-(4-(4-(dimethylamino)-1-(phenylthio)butan-2-ylamino)-3-nitrophenylsulfonamido)phenyl)piperazin-1-yl)phenyl)-1-isopropyl-2-methyl-N-(methylsulfonyl)-1H-pyrrole-3-carboxamide], the “Binding to Mcl-1” value at Mcl-1 is listed as “no appreciable binding; also recorded: does not show any appreciable binding”. For the same compound, the 50% inhibitory concentration (IC50) in series [10] (read-out: IC50, cancer cell growth inhibition) is 1 to 2 nM. Moreover, the IC50 in [10] (read-out: IC50, cell growth inhibition) lay within 1 to 2.3 nM. The “Times more potent than compound 1 in cell growth inhibition” value in series [10] (versus 1, each of H1963, H187, H1417, based on IC50) was over 50 times. For the same compound, in series [10] (versus 2, each of H1963, H187, H1417, based on IC50), the “Times more potent than compound 2 in cell growth inhibition” value was over 10 times. For the same compound, in the series on H146 xenograft tumors, the “Cleavage of PARP and caspase-3 in H146 tumor tissue” value was “robust cleavage of PARP and caspase-3”. Besides, in series [9] (15 mg/kg i.v.), the “Antitumor activity” value is listed as “strong antitumor activity”; the “Tumor regression” value is “rapid, complete and durable tumor regression; also recorded: rapid, complete and persistent tumor regression”. In [9] (H146 xenograft efficacy study, 15 mg/kg i.v., during or after treatment), this compound registered a Weight loss of under 5%. Moreover, the “Mice with measurable tumors, of 8 treated” value in series [9] (day 62, 18 days after end of treatment, 15 mg/kg i.v.) is reported as “none”. This compound also returned an Average tumor size in series [9] (day 117, 8 mice, 130 mm^3 at start of treatment (day 33)) of 47 mm^3. The “Mice without measurable tumors” value in series [9] (day 117, 74 days after end of treatment, 8 mice, 15 mg/kg i.v.) came out at 50%.

On to `Cc1c(Cl)c(-c2cccc(N3CCN(c4ccc(NS(=O)(=O)c5ccc(N[C@H](CCN(C)C)CSc6ccccc6)c([N+](=O)[O-])c5)cc4)CC3)c2)c(-c2ccc(Cl)cc2)n1C` [Compound 13, (R)-N-(4-(4-(3-(4-Chloro-2-(4-chlorophenyl)-1,5-dimethyl-1H-pyrrol-3-yl)phenyl)piperazin-1-yl)phenyl)-4-(4-(dimethylamino)-1-(phenylthio)butan-2-ylamino)-3-nitrobenzenesulfonamide], for which the “Times less potent than compound 4 in binding to Bcl-2” value on Bcl-2 [7] was 100 times. Moreover, the “Times less potent than compound 4 in H146 cell growth inhibition” value in series [1] (versus 4) is listed as over 100 times.

The values above are taken from article PMC3806060 (Journal of medicinal chemistry, 2013).
